Key:
Norwalk virus [1] = experiment: Inhibition of recombinant Norwalk virus 3C protease using Edans-EPDFHLQGPEDLAK-Dabcyl as substrate at [compound]/[substrate] ratio of 25 preincubated for 30 mins measured for 30 mins by spectrofluorometry; parameters: concentration or dose not given beside the values
[2] = Cytotoxicity against human HG23 cells after 48 hrs; assay type: cell-based; conditions: read-out: TD50
Procedure, shortened: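 HG23 cells carrying the Norwalk replicon were used 1 day after plating at 80-90% confluence. They were exposed for 48 hr to compound at 0 (DMSO mock) to 320 μM. Viability was measured with a commercial cytotoxicity kit, and the median toxic dose (TD50) was calculated.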

[3] = Cytotoxicity against mouse […] cells after 12 to 24 hrs relative to ribavirin; assay type: cell-based; conditions: read-out: TD50 (the source's name)
Norwalk virus [4] = experiment: Antiviral activity against Norwalk virus in NV replicon-harboring HG23 cells assessed as inhibition of viral replication after 24 hrs by analyzing NV genome level using qRT-PCR; assay type: functional; conditions: HG23, 24 h, read-out: ED50 (the source's name)
Procedure, shortened: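 HG23 cells (stably harbouring NV replicon), 1 day old and 80–90% confluent, treated with compound at 0 (DMSO mock) to 320 μM. NV genome levels quantified by qRT-PCR after 24 h of treatment.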

[5] = (§1) Inhibition of recombinant Norwalk virus 3C protease using Edans-EPDFHLQGPEDLAK-Dabcyl as substrate preincubated for 30 mins measured for 30 mins by spectrofluorometry
Procedure, shortened: (§2)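 Enzyme (final 2.5 μM) was held at 30 °C in pH 8.0 sodium phosphate (50 mM) containing 120 mM NaCl and 6 mM DTT. The fluorescence increase was monitored 30 min at 360/460 nm excitation/emission.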

Norwalk virus [6] = experiment: as §1; procedure, shortened: as §2

| inhibition (Norwalk virus [1]) [%] | SMILES | IC50 [5] [nM] | also measured |
| --- | --- | --- | --- |
| < 25 | CC(C)C[C@H](NC(=O)CNC(=O)OCc1ccccc1)C(=O)N[C@H](CO)CC1CCNC1=O (stereo partly specified) | – | – |
| < 25 | O=C[C@H](CC1CCNC1=O)NC(=O)[C@H](Cc1ccccc1)NC(=O)N1CCOCC1 (stereo partly specified) | – | – |
| – | CC(C)C[C@H](NC(=O)CNC(=O)OCc1ccccc1)C(=O)N[C@H](C=O)CC1CCNC1=O (stereo partly specified) | 1450 | CC50 at 48 h [2]: > 320 µM; CC50 [3]: > 320 µM; EC50 (Norwalk virus [4]): 7.8 µM |
| – | CC(C)C[C@H](NC(=O)N1CCOCC1)C(=O)N[C@H](C=O)CC1CCNC1=O (stereo partly specified) | 7200 | – |
| < 25 | CC(C)C[C@H](NC(=O)OCc1ccccc1)C(=O)N[C@H](CO)CC1CCNC1=O (stereo partly specified) | – | – |
| < 25 | CC(C)C[C@H](NC(=O)OCc1ccccc1)C(=O)N[C@@H](CC1CCNC1=O)C(=O)C(=O)NC(C)C (stereo partly specified) | – | – |
| – | CC(C)C[C@H](NC(=O)OCc1ccccc1)C(=O)N[C@H](C=O)CC1CCNC1=O (stereo partly specified) | 1820 | CC50 at 48 h [2]: > 320 µM; CC50 [3]: > 320 µM; inhibition (Norwalk virus [6]): Dose-dependent effect |
| – | CC[C@@H](C)[C@H](NC(=O)CNC(=O)OCc1ccccc1)C(=O)N[C@H](C=O)CC1CCNC1=O (stereo partly specified) | 7500 | – |
| < 25 | CCCC[C@H](NC(=O)CNC(=O)OCc1ccccc1)C(=O)N[C@H](CO)CC1CCNC1=O (stereo partly specified) | – | – |
| – | CCCC[C@H](NC(=O)CNC(=O)OCc1ccccc1)C(=O)N[C@H](C=O)CC1CCNC1=O (stereo partly specified) | 870 | – |

— ChEMBL document CHEMBL1821656, “Design, synthesis, and evaluation of inhibitors of Norwalk virus 3C protease” (Bioorg Med Chem Lett, 2011)
